These results are taken from publication PMC4306503 (Bioconjugate Chemistry, 2014).

A word on the Kd: it is the concentration at which binding is half-saturated.

*1 amine or outer side, *2 acyl side, *3 side chain or, on linkers, in order; H or OH if unused. Where a SMILES comes first, the peptide text is derived from it. Side-chain parts run from the residue outwards. [ ]: non-standard residue; d: D form. The star is where a group is joined. X1 = COc1cc2c3cc1OCCOc1cc4c(cc1OC)Cc1cc5c(OC)cc1Cc1cc(c(OCc6cn(CCC(=O)*)nn6)cc1C4)OCCOc1cc(c(cc1OC)Cc1cc(c(OC)cc1C3)OCCO5)C2; Pteroyl = Nc1nc2ncc(CNc3ccc(C(=O)*)cc3)nc2c(=O)[nH]1; γGlu = O=C(O)[C@H](CCC(=O)[*:2])N[*:1]; AEEEA = NCCOCCOCCOCC(=O)O; StBu = CC(C)(C)S*

One series deals with folate receptor (FR). The settings on record: high affinity FR, 1:1 stoichiometry; cited from earlier work.
Series [1] deals with reduced folate carrier (RFC). The settings on record: low affinity folate carrier RFC; cited from earlier work.
For series [2] the following is noted: at 300 K; cited from earlier work.
The next series deals with KB (FR+) cells. As to the kind of experiment: MTT cell viability assay, KB cells. The settings on record: 100 μM (highest concentration), 24 h incubation. The series is classed as cell-based, human. In outline: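 KB cells kept in RPMI-1640 (25 mM HEPES, 2 mM L-glutamine, 15% fetal calf serum, penicillin/streptomycin) and seeded at 25 000 per well overnight. Unlabelled test conjugate added in triplicate at final 0–100 μM for 24 h in the dark. Cells then DPBS-washed thrice and given MTT (5 mg/mL solution) for 3 h. Formazan was dissolved in DMSO and read at 540 nm. Viability is expressed as percent of untreated-control absorbance.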

A short description of series [3]: Solubility in water after HPLC purification. The series is classed as physicochemical. The settings on record: after cleavage from solid support and reverse-phase HPLC purification.
In series [4] the target is folate binding protein (FBP) (Bos taurus, UniProt P02702). As to the kind of experiment: Hyperpolarized 129Xe NMR with folate binding protein. The settings on record: 30 μM FBP, 30 and 60 μM biosensor, acetate buffer pH 5.0 with and without 10% glycerol, incubated 30 min.
Sequence of folate binding protein (FBP) (P02702 20-241): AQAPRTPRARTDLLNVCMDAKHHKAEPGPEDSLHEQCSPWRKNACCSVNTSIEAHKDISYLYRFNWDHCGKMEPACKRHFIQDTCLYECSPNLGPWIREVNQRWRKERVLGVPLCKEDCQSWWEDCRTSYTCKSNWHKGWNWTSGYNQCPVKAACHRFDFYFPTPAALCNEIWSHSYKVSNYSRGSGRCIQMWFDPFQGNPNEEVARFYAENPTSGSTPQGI

`CN1c2c(nc(N)[nH]c2=O)NCC1CNc1ccc(C(=O)N[C@@H](CCC(=O)O)C(=O)O)cc1` (stereo partly drawn) [5-methyltetrahydrofolate, 5-methyl tetrahydrofolate]: the Kd on folate receptor (FR) was 0.1 to 1 nM. The dissociation constant entry in series [1] is reported as “micromolar”.
For the compound `[Xe]` [129Xe], in series [2], the water solubility is reported as 4.2 mM atm^–1.
Consider `COc1cc2c3cc1OCCOc1cc4c(cc1OC)Cc1cc5c(OC)cc1Cc1cc(c(OCc6cn(CCC(=O)N[C@@H](CCCCNC(=O)CC[C@H](NC(=O)c7ccc(NCc8cnc9nc(N)[nH]c(=O)c9n8)cc7)C(=O)O)C(=O)N[C@@H](CCCCN)C(=O)N[C@@H](CCCNC(=N)N)C(=O)N[C@@H](CCCCN)C(=O)N[C@@H](CCCNC(=N)N)C(=O)N[C@@H](CCCCN)C(=O)NCCOCCOCCOCC(=O)N[C@@H](CCCNC(=N)N)C(=O)N[C@@H](CCCCN)C(=O)N[C@@H](CSSC(C)(C)C)C(=O)N[C@@H](CCCNC(=N)N)C(N)=O)nn6)cc1C4)OCCOc1cc(c(cc1OC)Cc1cc(c(OC)cc1C3)OCCO5)C2` [compound 24] (X1-K([γGlu-Pteroyl])KRKRK[AEEEA]RKC(StBu)R-NH2), for which the “viability (maximum toxicity)” value in the series on KB (FR+) cells is on record as 23%. In addition, in series [3], the solubility in water result is “readily soluble in water”. Further, the “protein bound 129Xe NMR signal” value in series [4] was “no observable protein bound signal”.
